The text below walks through data of ChEMBL document CHEMBL1132406, “Synthesis and structure-activity relationships of phenylenebis(methylene)-linked bis-azamacrocycles that inhibit HIV-1 and HIV-2 replication by antagonism of the chemokine receptor CXCR4” (J Med Chem, 1999).

Each structure is given as a SMILES string.

For assay [1], the system named is Human immunodeficiency virus 1. The experiment in a line: Antiviral effective concentration for Inhibitory activity on HIV-1(IIIB) replication in MT-4 cells. Particulars: Human immunodeficiency virus 1, MT4. In kind it is functional, organism-based. A digest of the protocol: (§1)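 MT-4 cells infected at MOI 0.01 (100 × CCID50) with HIV-1 (IIIB) or HIV-2 (ROD) in presence of graded compound concentrations; antiviral and cytotoxicity run in parallel, CC50 on mock-infected cells. After 5 days of growth, viable cells counted by MTT colorimetry. EC50 = concentration protecting 50% of infected cells from cytopathicity; values averaged over several experiments.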

The test system of another assay is MT4. The experiment in a line: 50% cytotoxic concentration was tested against HIV infected MT-4 cells. Particulars: Homo sapiens, in the assay text read “mock-infected” for “HIV infected”. In kind it is functional. The method in brief: as §1
The subject of assay [2] is Human immunodeficiency virus 2. The experiment in a line: Antiviral effective concentration for Inhibitory activity on HIV-2(ROD) replication in MT-4 cells. In kind it is functional, organism-based. Particulars: Human immunodeficiency virus 2, MT4. The method in brief: as §1
In assay [3] the target is C-X-C chemokine receptor type 4 (Homo sapiens, UniProt P61073). The experiment in a line: Inhibitory activity against CXCR4-specific monoclonal antibody 12G5 (mAb-12G5) binding to human chemokinin receptor CXCR4 in lymphocytic SUP-T1 cells. In kind it is cell-based. A digest of the protocol: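 SUP-T1 cells preincubated with compound or PBS 15 min at room temperature, washed, then exposed to CXCR4 mAb 12G5 for 30 min, washed, stained with FITC goat anti-mouse antibody for 30 min at room temperature. Flow cytometry measured percent positive cells and MFI; inhibition derived from MFI, IC50 calculated.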
C-X-C chemokine receptor type 4, sequence (P61073 whole entry): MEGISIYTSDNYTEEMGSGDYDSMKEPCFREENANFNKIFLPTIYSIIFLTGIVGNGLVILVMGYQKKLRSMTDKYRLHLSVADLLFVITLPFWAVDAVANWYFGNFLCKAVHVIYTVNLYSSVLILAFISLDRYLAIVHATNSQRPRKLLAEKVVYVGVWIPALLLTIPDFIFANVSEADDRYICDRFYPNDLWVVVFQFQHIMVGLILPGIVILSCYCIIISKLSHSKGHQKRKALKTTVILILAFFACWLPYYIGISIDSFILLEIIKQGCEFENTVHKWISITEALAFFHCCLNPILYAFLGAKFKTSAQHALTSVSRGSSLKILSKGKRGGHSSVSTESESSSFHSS

What is called EC50 is the concentration giving half of the maximal effect. Read a low EC50 as a more potent agent. What is called CC50 is the concentration that lowers cell viability or growth by half. Higher therefore signals lower toxicity to the cells. A word on the IC50: it is the concentration needed to halve the response being measured. A higher IC50 goes with lower potency.

Regarding `c1cc2nc(c1)CCNCCCN(Cc1ccc(CN3CCCNCCc4cccc(n4)CCNCCC3)cc1)CCCNCC2`, the EC50 in assay [1] amounted to 0.421 µM; in assay [2], 1.21 µM. In addition, the CC50 in the assay on MT4 amounted to 142 µM.

As for `c1cc2nc(c1)CNCCN(Cc1ccc(CN3CCNCc4cccc(n4)CNCC3)cc1)CCNC2`, the half-maximal effective concentration (EC50) in assay [1] is 0.524 µM; in assay [2], 0.127 µM. Also, the IC50 in assay [3] is 4.36 µM. It took 8.5 µM to reach half-maximal cytotoxicity in the assay on MT4 (CC50).

Turning to `c1cc2nc(c1)CCNCCN(Cc1ccc(CN3CCNCCc4cccc(n4)CCNCC3)cc1)CCNCC2`, the EC50 is 0.0008 µM in assay [1] and 0.0016 µM in assay [2]. The compound also gave an IC50 in assay [3] of 0.001 µM. In the assay with MT4, this compound returned a CC50 of 194 µM.

Consider `c1cc(CN2CCNCc3cccc(n3)CNCC2)cc(CN2CCNCc3cccc(n3)CNCC2)c1`, for which the half-maximal effective concentration (EC50) in assay [1] was found to be 0.0971 µM; in assay [2], 0.0025 µM. In the assay with MT4, this compound had a CC50 of 30 µM.

Regarding `c1cc(CN2CCCNCCNCCCNCC2)ccc1CN1CCCNCCNCCCNCC1`, in the assay on MT4, the half-maximal cytotoxic concentration (CC50) was greater than 421 µM.

In the case of `Clc1cc2nc(c1)CNCCCN(Cc1ccc(CN3CCCNCc4cc(Cl)cc(n4)CNCCC3)cc1)CCCNC2`, the EC50 in assay [1] turned out to be 0.751 µM; in assay [2] it was 0.759 µM. In addition, in assay [3], the concentration for half-maximal inhibition (IC50) stood at 5.74 µM. The same compound had a CC50 with MT4 of 17.8 µM.

Regarding `c1cc(CN2CCCNCCOCCNCCC2)ccc1CN1CCCNCCOCCNCCC1`, the EC50 in assay [1] worked out at 4.49 µM. This compound also returned a cytotoxic concentration (CC50) with MT4 greater than 244 µM.

For the compound `c1cc(CN2CCCSCCSCCCNCC2)ccc1CN1CCCSCCSCCCNCC1`, the concentration for a half-maximal effect (EC50) in assay [1] and in assay [2] was greater than 6.84 µM each time. The compound further came in with an IC50 in assay [3] greater than 35 µM. Besides, the CC50 in the assay on MT4 worked out at 6.8 µM.

Take `COc1cc2nc(c1)CNCCCN(Cc1ccc(CN3CCCNCc4cc(OC)cc(n4)CNCCC3)cc1)CCCNC2`: the concentration for a half-maximal effect (EC50) stood at 3.1 µM in assay [1] and 8.46 µM in assay [2]. This compound also came in with a CC50 with MT4 of 216 µM.

As to `c1cc2cc(c1)CNCCCN(Cc1ccc(CN3CCCNCc4cccc(c4)CNCCC3)cc1)CCCNC2`, it took 7.96 µM to reach a half-maximal effect in assay [1] (EC50). The compound further showed a CC50 in the assay on MT4 of 133 µM.

`c1cc(CN2CCCNCCNCCNCCC2)ccc1CN1CCCNCCNCCNCCC1`: the figures for the EC50 in assay [1] and in assay [2] were 0.0337 µM and 0.0422 µM, respectively. In assay [3], the IC50 was found to be 0.067 µM. The CC50 with MT4 was greater than 421 µM.

Compound `c1cc(CN2CCCNCCCCCNCCC2)ccc1CN1CCCNCCCCCNCCC1` returned a half-maximal effective concentration (EC50) in assay [1] of 9.61 µM. The compound further came in with an IC50 in assay [3] greater than 35 µM. In the assay with MT4, the CC50 turned out to be 133 µM.

Turning to `c1cc(CN2CCCOCCOCCCNCC2)ccc1CN1CCCOCCOCCCNCC1`, the 50% effective concentration (EC50) in assay [1] and in assay [2] was greater than 363 µM in each case. In assay [3], this compound came in with an IC50 greater than 35 µM. The 50% cytotoxic concentration (CC50) with MT4 was greater than 363 µM.

Regarding `c1cc(CN2CCCNCc3cncc(n3)CNCCC2)ccc1CN1CCCNCc2cncc(n2)CNCCC1`, the results for the concentration giving a half-maximal response (EC50) in assay [1] and in assay [2] were 30.9 µM and 20.7 µM, respectively. The same compound registered an IC50 in assay [3] greater than 35 µM. The compound also yielded a CC50 in the assay with MT4 of 209 µM.

`c1ccc(-c2cc3nc(c2)CNCCCN(Cc2ccc(CN4CCCNCc5cc(-c6ccccc6)cc(n5)CNCCC4)cc2)CCCNC3)cc1`: in assay [1], the EC50 came out at 1.75 µM. The compound also displayed a CC50 in the assay with MT4 of 19.3 µM.

With `c1cc2nc(c1)CNCCCN(Cc1ccc(CN3CCCNCc4cccc(n4)CNCCC3)cc1)CCCNC2`, a half-maximal response in assay [1] (EC50) required 0.534 µM. In the assay with MT4, this compound gave a CC50 of 199 µM.

For `Oc1cc2nc(c1)CNCCCN(Cc1ccc(CN3CCCNCc4cc(O)cc(n4)CNCCC3)cc1)CCCNC2`, the values for the EC50 in assay [1] and in assay [2] were 174 µM and 200 µM, respectively. In addition, the concentration for half-maximal inhibition (IC50) in assay [3] was greater than 35 µM. In the assay with MT4, this compound registered a CC50 of 200 µM.
